Assay results taken from ChEMBL document CHEMBL1143600, “Synthesis and pharmacology of ethylphenidate enantiomers: the human transesterification metabolite of methylphenidate and ethanol” (J Med Chem, 2005).
Where a name gives a salt, the structure may show the parent alone.

What was measured:
[1] = target: T1, Sodium-dependent noradrenaline transporter (Homo sapiens, UniProt P23975); experiment: Inhibition of [3H]norepinephrine uptake in HEK293 cells expressing human norepinephrine transporter; format: functional, cell-based
T1 sequence (P23975 whole entry): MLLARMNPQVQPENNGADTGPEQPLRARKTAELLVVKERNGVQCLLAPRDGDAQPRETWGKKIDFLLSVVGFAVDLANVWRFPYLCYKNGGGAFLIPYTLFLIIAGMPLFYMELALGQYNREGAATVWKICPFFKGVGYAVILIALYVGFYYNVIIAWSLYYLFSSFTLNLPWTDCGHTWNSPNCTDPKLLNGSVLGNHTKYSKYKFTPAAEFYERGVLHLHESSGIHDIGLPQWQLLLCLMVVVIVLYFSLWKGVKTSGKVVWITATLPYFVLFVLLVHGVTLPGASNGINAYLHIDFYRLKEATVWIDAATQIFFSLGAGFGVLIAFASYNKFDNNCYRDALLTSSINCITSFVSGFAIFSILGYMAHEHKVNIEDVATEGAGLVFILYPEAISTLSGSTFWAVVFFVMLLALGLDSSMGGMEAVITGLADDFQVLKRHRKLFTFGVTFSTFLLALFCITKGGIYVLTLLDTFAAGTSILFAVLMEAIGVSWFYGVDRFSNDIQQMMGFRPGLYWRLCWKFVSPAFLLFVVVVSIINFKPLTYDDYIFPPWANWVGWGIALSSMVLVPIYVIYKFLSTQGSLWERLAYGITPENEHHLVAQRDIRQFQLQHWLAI

[2] = target: T1, Sodium-dependent noradrenaline transporter; experiment: Displacement of [125I]RTI-55 from human Norepinephrine transporter expressed in HEK293 cells; format: cell-based
[3] = target: T2, Sodium-dependent serotonin transporter (Homo sapiens, UniProt P31645); experiment: Inhibition of [3H]5-HT uptake in HEK293 cells expressing human serotonin transporter; format: functional, cell-based
T2 sequence (P31645 whole entry): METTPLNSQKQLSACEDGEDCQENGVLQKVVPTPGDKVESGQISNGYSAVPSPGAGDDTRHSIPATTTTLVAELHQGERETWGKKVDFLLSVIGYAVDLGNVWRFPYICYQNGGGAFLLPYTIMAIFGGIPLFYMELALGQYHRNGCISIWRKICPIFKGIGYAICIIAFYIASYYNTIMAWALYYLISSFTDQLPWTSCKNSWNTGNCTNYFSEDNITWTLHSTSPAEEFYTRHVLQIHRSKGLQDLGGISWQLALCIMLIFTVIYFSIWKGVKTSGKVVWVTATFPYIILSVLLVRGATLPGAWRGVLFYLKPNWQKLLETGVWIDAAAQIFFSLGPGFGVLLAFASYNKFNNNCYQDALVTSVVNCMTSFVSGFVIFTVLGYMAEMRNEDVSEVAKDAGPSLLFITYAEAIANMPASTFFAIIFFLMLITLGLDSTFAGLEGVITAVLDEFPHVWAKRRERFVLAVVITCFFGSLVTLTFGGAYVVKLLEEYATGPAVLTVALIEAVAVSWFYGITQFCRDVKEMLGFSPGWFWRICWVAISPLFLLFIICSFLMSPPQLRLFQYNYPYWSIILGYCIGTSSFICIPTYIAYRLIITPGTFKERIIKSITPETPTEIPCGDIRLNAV
In short: (§1)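 HEK293 cells expressing the human transporter were grown to confluence, triturated in Krebs-HEPES and preincubated 10 min with compound (six concentrations). Uptake was started with [3H]serotonin or [3H]dopamine at 20 nM final and stopped after 10 min by filtration over PEI-presoaked GF/C filters. Nonspecific uptake: 5 µM imipramine (SERT) or 5 µM mazindol (DAT). IC50 from triplicate curves, 2–3 independent determinations.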

[4] = target: T2, Sodium-dependent serotonin transporter; experiment: Displacement of [125I]RTI-55 from human Serotonin transporter expressed in HEK293 cells; format: cell-based
In short: (§2)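 Membranes from HEK293 cells expressing the human transporter (grown to 80% confluence, lysed in 2 mM HEPES/1 mM EDTA, spun at 30000g). 10–15 µg protein was preincubated 10 min with compound in Krebs-HEPES pH 7.4 containing pargyline, tropolone, glucose and ascorbate. Nonspecific binding: 5 µM mazindol (DAT) or 5 µM imipramine (SERT). IC50 converted to Ki by Cheng-Prusoff.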

[5] = target: T3, Sodium-dependent dopamine transporter (Homo sapiens, UniProt Q01959); experiment: Displacement of [125I]-RTI-55 from Dopamine transporter expressed in HEK293 cells; format: cell-based; in short: as §2
T3 sequence (Q01959 whole entry): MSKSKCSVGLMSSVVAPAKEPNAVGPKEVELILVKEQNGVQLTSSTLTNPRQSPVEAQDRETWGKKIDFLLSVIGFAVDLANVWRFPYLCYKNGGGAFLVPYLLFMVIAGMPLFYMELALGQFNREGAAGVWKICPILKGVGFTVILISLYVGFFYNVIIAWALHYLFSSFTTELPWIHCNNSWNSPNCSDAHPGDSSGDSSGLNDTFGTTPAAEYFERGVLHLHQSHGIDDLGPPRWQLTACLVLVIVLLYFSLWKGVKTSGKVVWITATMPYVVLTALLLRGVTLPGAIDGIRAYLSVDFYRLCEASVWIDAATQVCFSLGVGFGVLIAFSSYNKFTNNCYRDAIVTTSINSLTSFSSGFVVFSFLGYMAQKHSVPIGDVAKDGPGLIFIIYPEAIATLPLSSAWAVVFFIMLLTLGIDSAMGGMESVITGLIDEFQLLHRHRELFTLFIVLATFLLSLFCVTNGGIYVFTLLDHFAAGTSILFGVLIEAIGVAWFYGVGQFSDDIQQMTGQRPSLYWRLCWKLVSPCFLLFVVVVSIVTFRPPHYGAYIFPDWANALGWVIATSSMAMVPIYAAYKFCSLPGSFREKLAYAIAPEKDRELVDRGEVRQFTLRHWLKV

[6] = target: T3, Sodium-dependent dopamine transporter; experiment: Inhibition of [3H]dopamine uptake in HEK293 cells expressing human dopamine transporter; format: functional, cell-based; in short: as §1

| Structure (SMILES) | IC50 [1] [nM] | IC50 [2] [nM] | IC50 [3] [nM] | IC50 [4] [nM] | IC50 [5] [nM] | IC50 [6] [nM] |
| --- | --- | --- | --- | --- | --- | --- |
| CCOC(=O)C(c1ccccc1)C1CCCCN1 (racemic) | 480 | > 7200 | > 10000 | 7540 | 319 | 95 |
| COC(=O)C(c1ccccc1)C1CCCCN1 (racemic) [METHYLPHENIDATE HYDROCHLORIDE] | 51 | 788 | – | > 10000 | – | – |
| CCOC(=O)[C@@H](c1ccccc1)[C@@H]1CCCCN1 (stereo in doubt; (-)-2) | > 10000 | > 10000 | > 10000 | > 9500 | 2700 | 1730 |
